bovine MsrA act = activates bovine MsrA enzyme; AID 602163; actives 0.3% (n = 360,000); activation, % at 10.6 µM; purified bovine MsrA, absorbance read-out; in the data active = activation above about 7.5%
proCasp7 act = counter-screen: procaspase-7 (human) activation; recombinant procaspase-7, Ac-DEVD-pNA absorbance 405 nm; D23A/D198A/D206A triple mutant, cannot self-cleave; scale: DMSO 0, 5 µM enzyme 100; activation, % at 8.5 µM; actives 0.093% (n = 330,000);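 active = percent activation above the screen-wide mean plus 3 SD, cut at about 25% in these data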
Target sequence (P55210 whole entry D23A/D198A/D206A): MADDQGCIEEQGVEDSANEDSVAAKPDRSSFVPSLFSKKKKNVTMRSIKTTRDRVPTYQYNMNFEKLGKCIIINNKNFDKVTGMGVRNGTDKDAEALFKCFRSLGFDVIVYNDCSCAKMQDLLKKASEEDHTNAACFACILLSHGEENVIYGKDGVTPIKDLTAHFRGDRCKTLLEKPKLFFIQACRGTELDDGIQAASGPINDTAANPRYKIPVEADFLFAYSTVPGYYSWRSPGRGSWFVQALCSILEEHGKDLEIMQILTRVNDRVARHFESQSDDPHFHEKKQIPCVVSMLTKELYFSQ
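Assay system – Uncleavable procaspase-7 mutant enzyme · Quantity – 2 µM procaspase-7 mutant as dispensed · Times – 1 h preincubation, 2 h reaction · Dosing – single nominal 8.5 µM compound dose, 0.8% DMSO final · Buffer or medium – Zinc-free 50 mM HEPES buffer, pH 7.4, with NaCl and Triton X-100 · Detection – Epi-absorbance of released pNA at 405 nm, two timepoints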
procasp3 activ = procaspase-3 (human) activation. P42574. recombinant procaspase-3 D3A, Ac-DEVD-pNA absorbance 405 nm. activation, % at 8.5 µM. actives 0.11% (n = 330,000);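 active = activation above the mean of all tested compounds plus 3 SD, cut at about 21% in these data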
Target sequence (P42574 whole entry D9A/D28A/D175A): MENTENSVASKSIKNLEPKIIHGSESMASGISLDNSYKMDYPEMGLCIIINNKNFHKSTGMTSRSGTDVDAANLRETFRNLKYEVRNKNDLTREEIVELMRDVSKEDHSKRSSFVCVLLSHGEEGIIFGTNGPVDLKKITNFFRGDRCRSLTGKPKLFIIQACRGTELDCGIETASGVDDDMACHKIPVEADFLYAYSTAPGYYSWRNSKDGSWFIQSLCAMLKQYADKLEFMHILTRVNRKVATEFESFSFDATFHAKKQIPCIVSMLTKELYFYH
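Compound: 8.5 µM single point, 0.8% DMSO / Material: Autoprocessing-dead procaspase-3 D3A mutant enzyme / Timing: 1 h preincubation plus 2 h reaction at 25 °C / Medium: Zinc-free HEPES/NaCl buffer with 0.01% Triton X-100 at pH 7.4 / Technique: 405 nm absorbance of p-nitroaniline, reads at 0 and 120 min / Repeats: one well per compound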
MsrA inh = inhibitors of bovine MsrA; purified bovine MsrA, absorbance read-out; inhibition, % at 15.5 µM; actives 0.75% (n = 360,000); AID 651718; in the data active = inhibition above about 4.5%
PC3 dual counter = counter-screen for dual procaspase-3/7 activators: human procaspase-3 activation; shares compounds with proCasp7 act; 290 tested, under 10 active; AID 493114; recombinant PC-3 D3A, Ac-DEVD-pNA absorbance 405 nm; aspartates 9, 28, 175 changed to alanine; 100% = enzyme control; activation, % at 8.5 µM;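 active = mean percent activation across triplicates above a set limit taken from the earlier primary procaspase-3 screen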
Procasp7 act = confirmation of dual procaspase activators: human procaspase-7 activation | shares compounds with proCasp7 act | recombinant procaspase-7, Ac-DEVD-pNA absorbance 405 nm; D23A/D198A/D206A mutant that cannot self-cleave | activation, % at 8.5 µM | 290 tested, under 10 active;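 active = mean activation above a set limit carried over from the earlier primary screen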
Hits are given with their value; n = inactive; x = not tested or not shown. A selection: hits, their analogues and other compounds. The true share with any hit is near 1.2%.

SMILES | bovine MsrA act | proCasp7 act | procasp3 activ | MsrA inh | PC3 dual counter | Procasp7 act
O=C(NCc1ccccc1)[C@@H]1CCCN1C(=O)[C@H]1CCCN1C(=O)c1ccc(F)c(C(F)(F)F)c1 | x | x | x | n | x | x
COc1cc(=O)oc(C=O)c1C | x | x | x | n | x | x
Cc1c(Cc2ccccc2)c(=O)oc2cc(O)cc(O)c12 | n | 25.7 | n | n | n | n
COc1ccc(Nc2oc(-c3cccs3)nc2C#N)cc1 | n | 53 | n | n | n | n
COc1ccccc1N(C(=O)c1snc(C(N)=O)c1N)C(C(=O)NCc1ccccc1)c1ccc(O)cc1 (stereo not given) | n | x | x | n | x | x
COc1ccc(C2C(C#N)=C(N)Oc3cc(N)ccc32)cc1 (stereo not given) | n | x | x | n | x | x
CCCOc1cccc(C2/C(=C(/O)c3ccc(OC)cc3)C(=O)C(=O)N2CCN(C)C)c1 (stereo not given) | n | n | n | n | x | x
N#Cc1cc2cc3c(cc2nc1N1CCCCC1)OCCO3 | n | 38 | n | n | n | n
O=C1C(Cl)=C(NCCc2ccccc2)C(=O)N1CCc1ccccc1 | n | 33 | n | n | n | n
NC(=O)c1nsc(C(=O)N(c2ccccc2F)C(C(=O)NCc2ccc(F)cc2)c2ccc(O)cc2)c1N (stereo not given) | n | 28 | n | n | n | n
O=c1c(-c2nc3ccccc3s2)cccn1Cc1ccc(Cl)cc1 | n | 90 | 123 | n | n | n
CC(=O)Nc1ccc(O)c(-c2nc3ccccc3s2)c1 | n | 36 | n | n | n | n
NS(=O)(=O)c1ccc(N2N=C(c3ccccc3)CC2c2ccccc2Cl)cc1 (stereo not given) | n | 80 | 47 | n | n | n
COc1ccc(OC)c(/C=N/NC(=O)c2cc3c(OC)cc(OC)cc3[nH]2)c1 | n | n | n | n | x | x
c1ccc(CC(Nc2cccnc2)c2ccccc2)cc1 (stereo not given) | x | x | x | n | x | x
COc1ccc(C2CC(c3ccc(C(F)(F)F)cc3)=NN2c2ccc(S(N)(=O)=O)cc2)cc1 (stereo not given) | n | 28 | 23 | n | n | n
COCc1[nH]nc2c1C(c1ccc3c(c1)OCO3)N(Cc1ccccc1)C2=O (stereo not given) | x | x | x | n | x | x
COCCCNc1nc2ccccc2nc1NS(=O)(=O)c1ccc(OC)cc1 | n | n | n | n | x | x
CCOc1ccc(N=CC2=C(O)CC(c3ccco3)CC2=O)cc1 (stereo not given) | n | 54 | 38 | n | n | n
NS(=O)(=O)c1ccc(N2N=C(c3ccccc3)CC2c2ccccc2)cc1 (stereo not given) | n | 63 | 37 | n | n | n
COc1ccc(C(=O)N/N=C/c2ccc3cccc(OCc4ccccc4)c3n2)cc1 | n | 30 | n | n | n | n
COc1ccc(C2CC(c3ccccc3F)=NN2c2ccc(S(N)(=O)=O)cc2)cc1 (stereo not given) | n | 35 | 34 | n | n | n
COc1cc(Cn2c(N)c(C#N)c3nc4ccccc4nc32)cc(OC)c1 | n | 85 | 91 | n | n | n
CCCCCCc1cc2cc(S(=O)(=O)c3ccc(C)cc3)c(=O)oc2cc1O | n | 31 | 86 | n | n | n
CCOC(=O)C1=C(C(=O)OCC)C2N(Cc3ccc(C#N)cc3)c3ccccc3[C@@]23C[C@@H](C(=O)OC)N(S(=O)(=O)c2ccc(C#N)cc2)C3=N1 (stereo not given in full) | x | x | x | n | x | x
SMILES | bovine MsrA act | proCasp7 act | procasp3 activ | MsrA inh | PC3 dual counter | Procasp7 act
O=C(Nc1ccc(O)c(-c2nc3ccccc3s2)c1)C1=COCCO1 | n | 32 | n | n | n | n
Cc1cn2c(=O)c3ncn(C4OC(CO)C(O)C4O)c3n(C)c2n1 (stereo not given) | x | x | x | n | x | x
O=C(NNC(=O)C1CC(c2cccnc2)=NO1)Nc1ccccc1F (stereo not given) | n | 26 | n | n | n | n
COC(=O)C1=NN(c2ccc(Cl)cc2)C2C(=O)N(c3ccccc3OC)C(=O)C12 (stereo not given) | n | 30 | n | n | n | n
COCCCNC(=O)C[C@H]1C[C@@]2(C(=O)OC)C(=C[C@H](COCc3ccccc3)O[C@@H]2C)N(Cc2ccc3c(c2)OCO3)C1=O | x | x | x | n | x | x
Cc1cccc(C)c1NC(=O)c1nc(S(=O)(=O)Cc2ccccc2)ncc1Cl | n | n | n | n | x | x
Cc1cc(C(=O)Nc2ccc(S(=O)(=O)Nc3onc(C)c3C)cc2)cs1 | n | n | n | n | x | x
COc1ccc(-c2c(-c3ccc(C#N)cc3)oc(=O)c3cc(OC)c(OC)cc23)cc1 | n | 26 | n | n | n | n
O=[N+]([O-])c1ccc(Sc2nc3ccccc3[nH]2)c(Cl)c1 | x | x | x | n | x | x
C=CCNC1=C(Cl)C(=O)N(c2cccc(Cl)c2Cl)C1=O | n | 32 | n | n | n | n
COc1ccccc1N1C(=O)C2C(C(=O)c3ccccc3)=NN(c3ccccc3)C2C1=O (stereo not given) | n | 33 | n | n | 26 | n
O=C1CC(c2ccco2)CC(O)=C1C=Nc1cc(Cl)cc(Cl)c1 (stereo not given) | n | n | n | n | x | x
CN(C)c1ccc(C=c2c3ccccc3n3c2c2ccccc2[n+]3C)cc1 | n | x | x | n | x | x
Cc1[nH]c2ccccc2c1C(=O)c1c(N)[nH]c(C(=O)c2ccc(Br)cc2)c1-c1ccc(Br)cc1 | x | x | x | n | x | x
COc1ccc(C(C(=O)NCc2ccccc2)N(C(=O)c2snc(C(N)=O)c2N)c2ccccc2OC)cc1 (stereo not given) | n | 29 | n | n | n | n
COc1ccc(OC)c(CN(CC(F)(F)F)S(=O)(=O)c2ccccc2Br)c1 | x | x | x | n | x | x
Cc1cc(C)c(C#N)c(SCC(=O)Nc2ccccc2C)n1 | n | n | n | n | x | x
CC[C@H](NC(=O)[C@@H](Cc1ccccc1)NC(=O)[C@H]1O[C@@H](n2cnc3c(=O)[nH]c(N)nc32)[C@H](O)[C@@H]1O)c1ccccc1 | x | x | x | n | x | x
COc1ccccc1[C@H]1C(c2ccccc2)=NN(c2ccccc2)[C@@H]1CO | n | 50 | 25 | x | n | n
Nc1c(S(=O)(=O)c2cccs2)c2nc3ccccc3nc2n1Cc1ccccc1 | n | 55 | 44 | n | n | n
Cc1ccccc1NC(=O)c1cnn(-c2ccccc2)c1C | n | 34 | n | n | n | n
Cc1[nH]c2ccccc2c1CC(=O)Nc1ccc(Nc2cccnc2)c(-c2ccc(Cl)c(Cl)c2)c1 | x | x | x | n | x | x
O=C(NCCN1CCCC1)C1CCC(=O)N(CCCN2CCOCC2)C1 (stereo not given) | n | 45 | n | n | n | n
